Assay [1] has as its system Fusarium oxysporum f. sp. vasinfectum. Briefly: Antifungal activity against Fusarium oxysporum f. sp. vasinfectum by MTT assay. The format is functional. An outline of the steps: (§1)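 MIC read visually on microtiter plates, then confirmed colorimetrically with MTT. Each well received RPMI 1640 carrying MTT at 5 mg/mL and was incubated 3 h at 37 °C. Medium was removed and the dye extracted with isopropanol containing 5% mol/L HCl for 30 min at room temperature with gentle agitation. OD read at 550 nm.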
Background: Tetrazolium assays rely on reduction of a dye to a coloured formazan, in cell work by metabolically active cells.

The next assay deals with Pyricularia oryzae. The experiment in a line: Antifungal activity against Pyricularia oryzae by MTT assay. It counts as functional.
A further assay relates to Cytospora mali. The experiment in a line: Antifungal activity against Valsa mali by MTT assay. The format is functional. An outline of the steps:
as §1

The test system of the next assay is Alternaria alternata. Briefly: Antifungal activity against Alternaria alternata by MTT assay. The format is functional. The essentials:
as §1

The subject of the next assay is Alternaria solani. Briefly: Antifungal activity against Alternaria solani by MTT assay. The format is functional. An outline of the steps:
as §1

The next assay concerns Colletotrichum lagenaria. Briefly: Antifungal activity against Colletotrichum lagenarium by MTT assay. The format is functional. An outline of the steps:
as §1

The target in another assay is Urease (Canavalia ensiformis, UniProt P07374). Briefly: Inhibition of jack bean urease. The essentials:
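Jack bean urease (4 U) preincubated with test compound (100 µg) for 2 h at room temperature; then 100 mM phosphate buffer pH 6.8 containing 500 mM urea and 0.002% phenol red added, incubated at room temperature; time for ammonium carbonate to raise pH from 6.8 to 7.7 read at 570 nm; IC50 determined; acetohydroxamic acid as positive control.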

Structures are written as SMILES. ≈ marks a conversion by molar mass, not a printed value.

Urease, sequence (P07374 whole entry): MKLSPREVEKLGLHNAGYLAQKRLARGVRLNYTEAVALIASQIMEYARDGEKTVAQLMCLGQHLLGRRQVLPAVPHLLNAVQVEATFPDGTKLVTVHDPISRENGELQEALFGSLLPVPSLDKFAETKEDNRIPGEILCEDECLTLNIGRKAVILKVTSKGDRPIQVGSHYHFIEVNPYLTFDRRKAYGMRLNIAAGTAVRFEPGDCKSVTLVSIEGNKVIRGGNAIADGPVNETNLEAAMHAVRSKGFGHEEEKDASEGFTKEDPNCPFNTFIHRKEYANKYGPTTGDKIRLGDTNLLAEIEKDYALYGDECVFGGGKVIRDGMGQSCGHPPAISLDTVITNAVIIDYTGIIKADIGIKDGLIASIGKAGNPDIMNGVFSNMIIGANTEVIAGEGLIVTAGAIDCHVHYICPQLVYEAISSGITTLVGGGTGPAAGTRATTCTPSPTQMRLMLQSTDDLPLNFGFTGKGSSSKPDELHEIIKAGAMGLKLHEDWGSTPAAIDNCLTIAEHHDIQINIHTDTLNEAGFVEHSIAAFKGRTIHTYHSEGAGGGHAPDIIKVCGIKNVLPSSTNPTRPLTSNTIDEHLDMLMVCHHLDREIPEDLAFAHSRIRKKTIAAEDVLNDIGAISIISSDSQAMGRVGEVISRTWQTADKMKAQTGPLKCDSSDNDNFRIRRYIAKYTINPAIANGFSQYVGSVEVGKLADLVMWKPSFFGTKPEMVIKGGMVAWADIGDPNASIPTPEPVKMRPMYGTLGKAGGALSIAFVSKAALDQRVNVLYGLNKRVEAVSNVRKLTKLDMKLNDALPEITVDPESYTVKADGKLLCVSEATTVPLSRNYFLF

The MIC is the lowest concentration that inhibits growth of the organism. Regarding `Oc1ccc([C@@H]2c3cc(O)ccc3[C@@H]3c4c(O)cc(O)cc4[C@@H]2c2c(O)cc(O)c4c2[C@@H]3[C@@H](c2ccc(O)cc2)[C@@H]4c2cc(O)cc(O)c2)cc1` [VATICANOL G], the MIC is over 50 mg/L in assay [1]; 0.78 mg/L (≈ 1.15 µM) in the assay with Pyricularia oryzae; over 50 mg/L with Cytospora mali; over 50 mg/L in the assay on Alternaria alternata; 24.6 mg/L (≈ 36.1 µM) in the assay with Alternaria solani; over 50 mg/L against Colletotrichum lagenaria.

With `Oc1ccc([C@H]2Oc3cc(O)cc4c3[C@@H]2c2cc(O)cc3c2[C@@H](c2cc(O)cc5c2[C@@H]4[C@H](c2ccc(O)cc2)O5)[C@H](c2ccc(O)cc2)O3)cc1`, the MIC in assay [1] was 25.2 mg/L (≈ 37.1 µM); in the assay on Pyricularia oryzae it was 6.25 mg/L (≈ 9.21 µM); against Cytospora mali, over 50 mg/L; in the assay with Alternaria alternata, over 50 mg/L; against Alternaria solani, 3.12 mg/L (≈ 4.6 µM); in the assay with Colletotrichum lagenaria, 12.5 mg/L (≈ 18.4 µM).

On to `O=C1C=C2O[C@@H](c3ccc(O)cc3)[C@H]3C2=C(C1=O)[C@H]1c2c(cc(O)cc2[C@@H]2c4c(cc(O)cc43)O[C@H]2c2ccc(O)cc2)O[C@@H]1c1ccc(O)cc1` [HOPEANOLIN], for which the MIC in assay [1] was found to be 6.22 mg/L (≈ 8.98 µM); in the assay with Pyricularia oryzae it was 0.1 mg/L (≈ 0.144 µM); against Cytospora mali it was 1.55 mg/L (≈ 2.24 µM); against Alternaria alternata, 22.5 mg/L (≈ 32.5 µM); with Alternaria solani, 1.56 mg/L (≈ 2.25 µM); against Colletotrichum lagenaria it was 10.6 mg/L (≈ 15.3 µM).

On to `Oc1ccc([C@@H]2c3c(O)cc(O)cc3[C@@H]3c4c(cc(O)c5c4[C@@H]2[C@@H](c2ccc(O)cc2)[C@@H]5c2cc(O)cc(O)c2)O[C@H]3c2ccc(O)cc2)cc1` [PAUCIFLOROL A], for which the MIC is over 50 mg/L in assay [1]; 11.5 mg/L (≈ 16.9 µM) against Pyricularia oryzae; over 50 mg/L with Cytospora mali; 1.56 mg/L (≈ 2.29 µM) with Alternaria alternata; over 50 mg/L against Alternaria solani; over 50 mg/L with Colletotrichum lagenaria.

As to `Oc1ccc([C@@H]2c3c(O)cc(O)cc3[C@@H]3c4c(cc(O)c5c4[C@H]2[C@H](c2ccc(O)cc2)[C@H]5c2cc(O)cc(O)c2)O[C@H]3c2ccc(O)cc2)cc1` [VATICANOL A], the MIC was 12.7 mg/L (≈ 18.7 µM) in assay [1]; 3.12 mg/L (≈ 4.58 µM) in the assay on Pyricularia oryzae; 20.1 mg/L (≈ 29.5 µM) in the assay on Cytospora mali; over 50 mg/L against Alternaria alternata; 6.25 mg/L (≈ 9.18 µM) against Alternaria solani; over 50 mg/L against Colletotrichum lagenaria.

In the case of `CC(=O)N1CCN(c2ccc(OCC3COC(Cn4ccnc4)(c4ccc(Cl)cc4Cl)O3)cc2)CC1` (stereo not drawn) [KETOCONAZOLE], the MIC in assay [1] is 2.21 mg/L (≈ 4.16 µM); with Pyricularia oryzae it was 0.03 mg/L (≈ 0.0565 µM); in the assay with Cytospora mali, 0.51 mg/L (≈ 0.96 µM); in the assay on Alternaria alternata, 1.04 mg/L (≈ 1.96 µM); in the assay with Alternaria solani, 0.83 mg/L (≈ 1.56 µM); in the assay on Colletotrichum lagenaria, 0.97 mg/L (≈ 1.83 µM).

By IC50 is commonly meant the midpoint of a concentration-inhibition curve. The compound `CC(=O)NO` [ACETOHYDROXAMIC ACID] returned an IC50 on Urease of 17.3 µM.

With `O=C1c2cc(O)cc3oc(-c4ccc(O)cc4)c(c23)-c2cc(O)cc(O)c2C1c1ccc(O)cc1` (stereo not drawn) [SHOREAPHENOL], the MIC in assay [1] was over 50 mg/L; in the assay with Pyricularia oryzae, 27.3 mg/L (≈ 58.5 µM); against Cytospora mali, 7.13 mg/L (≈ 15.3 µM); with Alternaria solani, over 50 mg/L; in the assay on Colletotrichum lagenaria, over 50 mg/L. The same compound had an IC50 against Urease of 127 µM.

Source of the values: ChEMBL document CHEMBL1158139, “Bioactive oligostilbenoids from the stem bark of Hopea exalata” (J Nat Prod, 2006).
